Tests used:
[1] = tested on: L1210; experiment: Tested for in vitro growth inhibition against murine leukemia cell L1210DACH; type: functional, cell-based; conditions: Mus musculus
[2] = tested on: L1210; experiment: Tested for in vitro growth inhibition against murine leukemia cell L1210DDP5; type: functional, cell-based; conditions: Mus musculus
[3] = tested on: L1210; experiment: Tested for the ratio of number of survivors / total number after 60 days at the dose of 10 mg/kg per injection against murine leukemia L1210 experiment 2; type: functional, organism-based; conditions: Mus musculus
Summary of the method: (§1)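 CD2F1 (Balb/c × DBA/2F1) mice, 18–22 g, randomized and inoculated IP with counted leukemia cells on day 0, then re-randomized. Three IP treatments, dissolved in 0.9% saline and dosed on average cage weight, with dose in mg/kg per injection across a full toxic-to-ineffective range. Median life span and %T/C were recorded. Survivors at 60 days were counted as cured and excluded from %T/C.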

[4] = tested on: L1210; experiment: Tested for the ratio of number of survivors / total number after 60 days at the dose of 5.0 mg/kg per injection against murine L1210 Pt-resistant leukemia in experiment 2; type: functional, organism-based; conditions: Mus musculus; summary of the method: as §1
[5] = tested on: L1210; experiment: Tested for the ratio of number of survivors / total number after 60 days at the dose of 6.0 mg/kg per injection against murine L1210 Pt-resistant leukemia; type: functional, organism-based; conditions: Mus musculus; summary of the method: as §1
[6] = tested on: L1210; experiment: Tested for in vivo weight change against murine L1210 Pt-resistant leukemia at the dose of 10 mg/kg per injection in experiment 2; type: functional, organism-based; conditions: Mus musculus
Summary of the method: (§2)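 Leukemia life-span assays used CD2F1 (Balb/c × DBA/2F1) mice weighing 18–22 g. Cells were inoculated IP on day 0, and compounds in 0.9% saline were given IP, dosed by average cage weight. Weight change is the difference in mean group weight between the last and first treatment days.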

[7] = tested on: L1210; experiment: Tested for in vitro growth inhibition against murine leukemia cell L1210PtR4; type: functional, cell-based; conditions: Mus musculus
[8] = tested on: L1210; experiment: Tested for median life span against solid tumor L1210 leukemia at 10 mg/kg per injection in experiment 2; type: functional, organism-based; conditions: Mus musculus
Summary of the method: (§3)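 CD2F1 mice weighing 18–22 g were inoculated IP with leukemia cells on day 0. Compounds in 0.9% saline were given IP in three injections, dosed by average cage weight, over a dose range from toxic to ineffective. Median life span was recorded, with cause of death assessed at necropsy and 60-day survivors counted as cured.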

[9] = tested on: L1210; experiment: Tested for median life span against solid tumor L1210 leukemia at 5.0 mg/kg per injection in experiment 2; type: functional, organism-based; conditions: Mus musculus; summary of the method: as §3
[10] = tested on: L1210; experiment: Tested for in vitro growth inhibition against murine leukemia cell L1210S; type: functional, cell-based; conditions: Mus musculus
[11] = tested on: L1210; experiment: Tested for the ratio of treated and control against solid tumor murine L1210 leukemia 5.0 mg/kg per injection in experiment 2; T/C; type: functional, organism-based; conditions: Mus musculus
Summary of the method: (§4)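 Murine leukemia life span assay in CD2F1 (Balb/c × DBA/2F1) mice, 18–22 g, randomized, with IP tumor cell inoculation on day 0. Depending on the model, the inoculum was 1 × 10^4 cells with IP dosing on days 3, 7 and 11, or 1 × 10^6 cells with IP dosing on days 1, 5 and 9. Drug was given in 0.9% saline, mg/kg per injection, by average cage weight. Read-outs were median day of death and %T/C. Mice alive 60 days after treatment counted as cured and were excluded.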

[12] = tested on: L1210; experiment: Tested for the ratio of treated and control against solid tumor murine L1210 leukemia 6.0 mg/kg per injection in experiment 1; T/C; type: functional, organism-based; conditions: Mus musculus; summary of the method: as §4
[13] = tested on: Mus musculus; experiment: Tested for median life span against solid tumor P388 Pt-resistant leukemia at 10 mg/kg per injection; type: functional, organism-based; summary of the method: as §3
[14] = tested on: Mus musculus; experiment: Tested for the ratio of treated and control tumor to reach 750 mg against murine solid tumor M5076 sarcoma 9.0 mg/kg per injection; type: functional, organism-based
Summary of the method: (§5)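 Solid tumor growth delay assay; B16 melanoma and M5076 sarcoma were run in B6C3F1 (C57BL/6 × C3HF1) mice of 18–22 g. Tumor fragments were implanted SC on day 0, then drug in 0.9% saline was given IP on days 1, 5, 9 or days 3, 7, 11, mg/kg per injection. T − C is the difference in days for treated and control tumors to reach 750 mg. Net log cell kill is tumor burden reduction during therapy. Cured mice were excluded.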

[15] = tested on: Mus musculus; experiment: Tested for the ratio of number of survivors / total number after 60 days at the dose of 10 mg/kg per injection against murine P388 Pt-resistant leukemia; type: functional, organism-based; summary of the method: as §1
[16] = tested on: Mus musculus; experiment: Tested for the ratio of number of survivors / total number after 60 days at the dose of 10 mg/kg per injection against murine leukemia P388; type: functional, organism-based; summary of the method: as §1
[17] = tested on: Mus musculus; experiment: Tested for in vivo weight change against murine P388 Pt-resistant leukemia at the dose of 10 mg/kg per injection; type: functional, organism-based; summary of the method: as §2
[18] = tested on: Mus musculus; experiment: Tested for median life span against solid tumor P388 Pt-resistant leukemia at 5.0 mg/kg per injection; type: functional, organism-based; summary of the method: as §4
[19] = tested on: Mus musculus; experiment: Tested for median life span against solid tumor P388 leukemia at 10 mg/kg per injection; type: functional, organism-based; summary of the method: as §4
[20] = tested on: Mus musculus; experiment: Tested for net cell kill tumor burden reduction during therapy at the dose 9.0 mg/kg in B16 melanoma; type: functional, organism-based; parameters: dose 9 mg/kg; summary of the method: as §5
[21] = tested on: Mus musculus; experiment: Tested for the ratio of treated and control against solid tumor murine P388 Pt-resistant leukemia 10 mg/kg per injection; T/C; type: functional, organism-based; summary of the method: as §4
[22] = tested on: Mus musculus; experiment: Tested for the ratio of treated and control against solid tumor murine P388 Pt-resistant leukemia 5.0 mg/kg per injection; T/C; type: functional, organism-based; summary of the method: as §4
[23] = tested on: P388; experiment: Tested for in vitro growth inhibition against murine leukemia cell P388Pt4; type: functional, cell-based; conditions: Mus musculus
[24] = tested on: P388; experiment: Tested for in vitro growth inhibition against murine leukemia cell P388S; type: functional, cell-based; conditions: Mus musculus
[25] = tested on: Mus musculus; experiment: tested for in vivo weight change against murine M5076 sarcoma at the dose of 9.0 mg/kg per injection; type: functional, organism-based
Summary of the method: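 Host weight change in the SC M5076 sarcoma growth delay test in B6C3F1 mice. Drug was given IP in 0.9% saline, mg/kg per injection. Weight change is the maximum treatment-related weight loss.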

[26] = tested on: L1210; experiment: Tested for the ratio of number of survivors / total number after 60 days at the dose of 1.5 mg/kg per injection against murine L1210 Pt-resistant leukemia in experiment 1; type: functional, organism-based; conditions: Mus musculus; summary of the method: as §1
[27] = tested on: L1210; experiment: Tested for median life span against solid tumor L1210 Pt-resistant leukemia at 3.0 mg/kg per injection in experiment 1; type: functional, organism-based; conditions: Mus musculus; summary of the method: as §3
[28] = tested on: L1210; experiment: Tested for median life span against solid tumor L1210 leukemia at 2.5 mg/kg per injection in experiment 2; type: functional, organism-based; conditions: Mus musculus; summary of the method: as §3
[29] = tested on: L1210; experiment: Tested for the ratio of treated and control against solid tumor murine L1210 leukemia 2.5 mg/kg per injection in experiment 2; T/C; type: functional, organism-based; conditions: Mus musculus; summary of the method: as §4
[30] = tested on: Mus musculus; experiment: Tested for the ratio of number of survivors / total number after 60 days at the dose of 2.3 mg/kg per injection against murine P388 Pt-resistant leukemia; type: functional, organism-based; summary of the method: as §1
[31] = tested on: Mus musculus; experiment: Tested for the ratio of number of survivors / total number after 60 days at the dose of 2.3 mg/kg per injection against murine leukemia P388 experiment 2; type: functional, organism-based; summary of the method: as §1
[32] = tested on: Mus musculus; experiment: Tested for median life span against solid tumor P388 Pt-resistant leukemia at 3.7 mg/kg per injection; type: functional, organism-based; summary of the method: as §4
[33] = tested on: Mus musculus; experiment: Tested for the ratio of treated and control tumor to reach 750 mg against murine solid tumor colon carcinoma 2.5 mg/kg per injection; type: functional, organism-based
[34] = tested on: Mus musculus; experiment: Tested for in vivo weight change against murine P388 leukemia at the dose of 2.3 mg/kg per injection in experiment 2; type: functional, organism-based; summary of the method: as §2
[35] = tested on: Mus musculus; experiment: Tested for in vivo weight change against murine P388 leukemia at the dose of 3.7 mg/kg per injection in experiment 2; type: functional, organism-based; summary of the method: as §2
[36] = tested on: Mus musculus; experiment: Tested for median life span against solid tumor P388 leukemia at 3.7 mg/kg per injection in experiment 2; type: functional, organism-based; summary of the method: as §4
[37] = tested on: Mus musculus; experiment: Tested for the ratio of treated and control against solid tumor murine P388 leukemia 3.7 mg/kg per injection in experiment 2; T/C; type: functional, organism-based; summary of the method: as §4

## CISPLATIN
[1]
  ID50: 0.52 µg/mL
[2]
  ID50: 4.11 µg/mL
[3]
  Survivors: 1
[4]
  Survivors: 0
[5]
  Survivors: 0
[6]
  Weight change: -4.8 g
[7]
  ID50: 7.84 µg/mL
[8]
  MLS: 18.5 days
[9]
  MLS: 16 days
[10]
  ID50: 0.375 µg/mL
[11]
  Ratio: 172%
[12]
  Ratio: 175%
[13]
  MLS: 18 days
[14]
  T-C: 15.9 days
[15]
  Survivors: 0
[16]
  Survivors: 3
[17]
  Weight change: -5.9 g
[18]
  MLS: 19.3 days
[19]
  MLS: 9.5 days
[20]
  Log net cell kill: -0.4
[21]
  T/C: 123%
[22]
  T/C: 132%
[23]
  ID50: 10 µg/mL
[24]
  ID50: 0.128 µg/mL
[25]
  Weight change: -5.1 g

## [Pt(cis-1,4-dach)CL2]
[26]
  60-day survivors: 0
[1]
  ID50: 1.08 µg/mL
[2]
  ID50: 0.663 µg/mL
[27]
  MLS: 17 days
[7]
  ID50: 1.21 µg/mL
[28]
  MLS: 22.5 days
[10]
  ID50: 0.248 µg/mL
[29]
  Ratio: 242%
[30]
  60-day survivors: 0
[31]
  60-day survivors: 0
[32]
  MLS: 25.8 days
[33]
  T-C: 3.8 days
[34]
  Weight change: -2.2 g
[35]
  Weight change: -6 g
[36]
  MLS: 26 days
[37]
  T/C: 234%
[23]
  ID50: 1.43 µg/mL
[24]
  ID50: 0.047 µg/mL

Source: ChEMBL document CHEMBL1127616, “Synthesis, structural characterization, and antitumor properties of a novel class of large-ring platinum(II) chelate complexes incorporating the cis-1,4-diaminocyclohexane ligand in a unique locked boat conformation” (J Med Chem, 1994)
